# TLR4 MyD88 comp – inhibitors of TLR4-MyD88 association in cells, primary screen, cell-based, HeLa CL3-4, BLA complementation, FRET ratio; Toll-like receptor 4 (Homo sapiens) + Myeloid differentiation primary response protein …; HeLa CL3-4 TLR4/MyD88 BLA complementation; inhibition, % at 8.4 µM; actives 0.18% (n = 200,000); in the data active = inhibition above about 25%;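 also: 0% = vehicle and 100% = reference inhibitor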
# Target sequence (O00206 whole entry, looked up): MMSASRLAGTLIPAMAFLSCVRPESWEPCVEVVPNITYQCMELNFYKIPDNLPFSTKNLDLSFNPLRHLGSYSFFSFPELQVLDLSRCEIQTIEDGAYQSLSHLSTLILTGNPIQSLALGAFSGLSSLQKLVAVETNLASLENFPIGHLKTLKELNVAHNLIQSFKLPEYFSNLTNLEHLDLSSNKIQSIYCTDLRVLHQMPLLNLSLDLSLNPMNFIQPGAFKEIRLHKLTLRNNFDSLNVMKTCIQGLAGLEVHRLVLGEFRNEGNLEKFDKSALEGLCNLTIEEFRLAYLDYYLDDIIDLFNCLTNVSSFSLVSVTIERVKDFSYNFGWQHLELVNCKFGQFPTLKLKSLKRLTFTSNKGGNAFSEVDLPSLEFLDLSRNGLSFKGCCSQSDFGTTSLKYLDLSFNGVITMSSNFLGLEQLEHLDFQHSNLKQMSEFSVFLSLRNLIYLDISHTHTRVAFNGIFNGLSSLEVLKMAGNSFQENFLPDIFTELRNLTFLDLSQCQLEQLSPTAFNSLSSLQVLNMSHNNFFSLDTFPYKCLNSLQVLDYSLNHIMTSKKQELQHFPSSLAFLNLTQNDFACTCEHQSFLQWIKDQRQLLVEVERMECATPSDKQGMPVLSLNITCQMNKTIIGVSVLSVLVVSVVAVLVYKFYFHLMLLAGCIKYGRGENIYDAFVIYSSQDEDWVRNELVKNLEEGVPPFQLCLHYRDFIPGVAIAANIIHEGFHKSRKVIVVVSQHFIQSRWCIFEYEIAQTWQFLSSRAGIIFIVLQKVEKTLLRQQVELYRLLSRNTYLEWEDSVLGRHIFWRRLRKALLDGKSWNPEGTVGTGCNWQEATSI
# Target sequence (Q99836 whole entry, looked up): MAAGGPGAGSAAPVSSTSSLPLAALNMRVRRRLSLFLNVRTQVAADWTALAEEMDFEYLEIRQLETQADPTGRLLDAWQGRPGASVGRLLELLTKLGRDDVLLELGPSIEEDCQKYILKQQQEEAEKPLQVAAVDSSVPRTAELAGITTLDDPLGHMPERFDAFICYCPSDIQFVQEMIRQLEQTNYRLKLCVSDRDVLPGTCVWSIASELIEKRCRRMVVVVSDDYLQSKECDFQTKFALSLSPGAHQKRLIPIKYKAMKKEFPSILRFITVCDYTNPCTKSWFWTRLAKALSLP
# MC4R antagonist – MC4R antagonists of cAMP signaling, primary screen, cell-based, TR-FRET, antagonist arm of biased-ligand search | Melanocortin receptor 4 (Homo sapiens), P32245 | MC4R-expressing cells, MTII-stimulated cAMP, LANCE TR-FRET | inhibition, % at 6.5 µM | actives 0.48% (n = 360,000) | AID 540295, 2011;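 active = inhibition above its plate's cutoff, the mean of tested wells on that plate plus 3 SD, cut at about 29% in these data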;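 also: 0% = Melanotan II alone and 100% = Melanotan II plus saturating MCL0020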
#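 System: U2OS-MC4R stable cell line; Technique: Eu-cAMP/anti-cAMP TR-FRET, emission 671 nm; Repeats: single well per compound; Also added: Melanotan II; Dosing: one concentration, 6.5 µM nominal; Schedule: 30-min compound, 1-h challenge, 1-h detection, room temperature.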
# NOD2-RIPK2 inh – NOD2-RIPK2 binding disruptors in cells, primary screen, fluorescence, CHO cells, BLA complementation. Receptor-interacting serine/threonine-protein kinase 2 (Homo sapiens), O43353. CCF4 ratio. inhibition, % at 4.98 µM. actives 0.38% (n = 360,000); in the data active = inhibition above about 21%;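 also: 0% = vehicle only and 100% = reference blocker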
# MC4R barr agon – MC4R agonists recruiting beta-arrestin, primary screen, cell-based, luminescence, agonist arm of biased-ligand search. Melanocortin receptor 4 (Homo sapiens), P32245. U2OS MC4R beta-arrestin complementation; percent of melanotan II response, DMSO zero. activation, % at 8.9 µM. actives 0.98% (n = 360,000). AID 540308, 2011;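 active = activation above a per-plate cutoff, the mean activation of sample wells on that plate plus 3 SD, cut at about 8% in these data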
# TLR9-MyD88 block – inhibitors of TLR9-MyD88 association in cells, primary screen, cell-based, CHO, BLA complementation, fluorescence; Toll-like receptor 9 (Homo sapiens) + Myeloid differentiation primary response protein …; CCF4 FRET ratio; inhibition, % at 4.98 µM; actives 0.21% (n = 340,000);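 active = inhibition above the mean over all tested compounds plus 3 SD, cut at about 21% in these data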;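 also: 0% = DMSO only wells and 100% = clavulanate BLA inhibitor control wells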
# cAMP nonselect – nonselective cAMP signaling inhibitors, parental cells, counter-screen for MC4R biased antagonist project, cell-based, TR-FRET, U2OS, forskolin, triplicate; shares compounds with MC4R antagonist; LANCE TR-FRET; inhibition, % at 6.5 µM; actives 26% (n = 1,600); AID 602193, 2012;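 active = mean inhibition over triplicates above the low-control well mean plus 3 SD, set per campaign, cut at about 13% in these data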;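 also: signal is single emission at 671 nm which falls as cellular cAMP rises; 0% = forskolin-stimulated wells and 100% = buffer without forskolin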
# MC4R cAMP antag – MC4R cAMP antagonists, retest, confirmation, cell-based, TR-FRET; shares compounds with MC4R antagonist; MC4R-expressing cells, MTII-stimulated cAMP; inhibition, % at 6.5 µM; actives 27% (n = 1,600); in the data active = inhibition above about 29%;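 also: 0% = agonist stimulated wells alone and 100% = agonist stimulated wells plus saturating reference antagonist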
# Active calls of the source: *; / = no result given; ! = not active in a repeat. An excerpt weighted towards active compounds, which were near 1.8% of everything screened.
SMILES,TLR4 MyD88 comp,MC4R antagonist,NOD2-RIPK2 inh,MC4R barr agon,TLR9-MyD88 block,cAMP nonselect,MC4R cAMP antag
COc1cccc(C(c2sc3nc(C)nn3c2O)N2CCc3ccccc3C2)c1 (centres undefined),-3,33*,4,1,-12,0,-8
Cc1noc(C)c1S(=O)(=O)Nc1ccc2c(c1)C(=O)N([C@H](C)CO)C[C@H](C)[C@H](CN(C)S(=O)(=O)c1ccc(Cl)cc1)OCCCC[C@@H](C)O2,/,/,-17,/,/,/,/
COc1ccc(C(=O)CCN2CCCCCC2)cc1,1,40*,6,-2,-1,15*,24
COCCn1c(SCC(=O)NC2CCCCC2C)nnc1-c1ccncc1 (centres undefined),/,29*,-4,0,3,0,-4
CN(C)c1ccc(-c2nnn(CC(=O)NCc3ccc4c(c3)OCO4)n2)cc1,-7,-1,3,4,-5,/,/
COC(=O)c1c(NC(=O)COC(=O)c2ccc(Cl)cc2[N+](=O)[O-])sc2c1CCCCC2,-1,31*,-3,-1,-14,6,22
O=C(CSc1n[nH]c(-c2ccccc2)n1)N1CCOCC1,/,6,-9,-1,3,/,/
O=C(OC1CCOC1=O)C1CCN(S(=O)(=O)c2ccccc2)CC1 (centres undefined),/,35*,1,-1,-16,18*,43*
COc1ccc(Nc2oc(-c3ccc(OC)cc3)nc2C#N)cc1,/,11,0,-1,1,/,/
O=C(CSc1nccc(=O)[nH]1)NN(c1ccccc1)c1ccccc1,-18,29*,-13,0,3,-6,-20
CCOC(=O)C(C)(C)N(Cc1ccc(C)cc1)S(=O)(=O)c1ccc(Cl)c([N+](=O)[O-])c1,-2,31*,11,2,1,20*,52*
CCOc1ccc2nc(NC(=O)C3CCCN(S(=O)(=O)c4cccc5nonc45)C3)sc2c1 (centres undefined),15,33*,-15,1,-9,4,22
COC(=O)c1ccc(/C=C2\CCn3c2nc2cc(C(=O)O)ccc2c3=O)cc1,/,12,-14,0,-3,/,/
CCOC(=O)c1cc(C(=O)c2ccccc2O)cn2c(=O)c3c(C)c(C)sc3nc12,16,/,/,/,/,/,/
CC(=O)Oc1ccc2nc(-c3ccc(Br)o3)oc(=O)c2c1,/,32*,-6,1,-7,6,36*
NS(=O)(=O)c1ccc(NC(=O)COC(=O)c2ncc(Cl)c(Cl)c2Cl)cc1,/,32*,-3,-1,-1,13,29*
COc1ccc(NC(=O)NCc2ccco2)c(OC)c1,0,33*,-4,-1,-6,2,2
COCCCn1c(SCC(=O)NC2CCCCC2)nnc1-c1ccncc1,3,2,-6,-2,-2,/,/
O=C1OCCC1Sc1nc2ccccc2n1-c1ccccc1 (centres undefined),1,23,-1,0,2,/,/
O=C(COc1ccc2ccccc2c1)N1CCN(C(=O)c2ccc([N+](=O)[O-])cc2)CC1,-10,32*,2,0,0,2,7
N#CC1(NC(=O)Cn2ncc(Cl)c(Cl)c2=O)CCCCC1,/,35*,10,-3,10,25*,37*
Cc1cc(S(=O)(=O)Nc2cccnc2)c(C)s1,-4,1,-4,-3,5,/,/
O=C(O)Cn1c(O)c(C2=c3ccccc3=NC2=O)sc1=O,/,-15,-3,-2,-6,/,/
COc1ccc(Cl)cc1S(=O)(=O)NC(C)C(=O)NCCN1CCOCC1 (centres undefined),/,2,0,0,4,/,/
S=c1[nH]c(-c2ccccc2)cn1/N=C/c1cccc2ccccc12,-10,29*,1,0,2,1,-6
SMILES,TLR4 MyD88 comp,MC4R antagonist,NOD2-RIPK2 inh,MC4R barr agon,TLR9-MyD88 block,cAMP nonselect,MC4R cAMP antag
CC1=C(SCc2ccccc2)C(=O)c2ccccc2C1=O,/,8,12,-2,-1,/,/
Cc1ccccc1NC(=O)COC(=O)c1ccc(S(C)(=O)=O)c([N+](=O)[O-])c1,18,47*,7,-2,13,33*,51*
CCOC(=O)c1c(C)[nH]c(C)c1C(=O)COC(=O)c1cc(OC)cc(OC)c1,0,-3,0,-3,4,/,/
Cc1cccc(C(=O)Nc2cccc(C(=O)Nc3cc(C)ccn3)c2)c1,/,20,-2,0,2,/,/
CC(CCc1ccccc1)NC(=O)COC(=O)c1ccc(S(C)(=O)=O)c([N+](=O)[O-])c1 (centres undefined),9,70*,12,-3,9,32*,55*
COc1ccc(OC)c(NC(=O)COC(=O)/C=C/c2ccc(Cl)cc2)c1,3,8,-14,1,-4,/,/
Cc1[nH][nH]c(=O)c1C,/,-1,-1,-1,0,/,/
COC(=O)C1=NN(c2ccc(C)cc2)C2C(=O)N(c3ccccc3OC)C(=O)C12 (centres undefined),/,6,-11,1,-4,/,/
COC(=O)c1cc(S(=O)(=O)N2CCC(c3cc(OC)ccc3OC)C2)c[nH]1 (centres undefined),/,-1,-4,-3,-7,/,/
O=C(OC1CCOC1=O)C1CCN(S(=O)(=O)c2ccc(Cl)c(C(F)(F)F)c2)CC1 (centres undefined),/,51*,-8,-1,9,14*,50*
Cc1ccc(Cl)cc1-n1c(SCC(=O)NCCC2=CCCCC2)nc2n[nH]c(C)c2c1=N,/,11,-6,1,-6,/,/
COc1cc(OC)cc(C(=O)N(Cc2ccco2)c2c(N)n(Cc3ccccc3)c(=O)[nH]c2=O)c1,/,8,-8,-1,-4,/,/
OCCCNC(=S)Nc1ccc2nccnc2c1,-2,16,10,0,-11,/,/
Cc1cccc(-c2noc(CN(C)C(=O)c3ccc4c(c3)OCO4)n2)c1,/,6,8,1,2,/,/
CCN1/C(=C\c2ccc3cc(C)ccc3[n+]2CC)Sc2cc(C)c(C)cc21,12,0,0,3,-2,/,/
O=C(COC(=O)c1ccc(NS(=O)(=O)c2cccs2)cc1O)Nc1nc2ccccc2s1,1,31*,1,1,9,5,5
